Results gathered from unrelated publications.
Lines come from different studies, so protocols differ.
MET: Hepatocyte growth factor receptor (MET, Homo sapiens, UniProt P08581)
MET Y1235D: Hepatocyte growth factor receptor (MET, Homo sapiens, UniProt P08581, Y1235D)
MET M1250T: Hepatocyte growth factor receptor (MET, Homo sapiens, UniProt P08581, M1250T)

Compound	target	test	setting	remaining binding
C[C@@H]1CN(c2ccc3ncc(-c4ccc5[nH]nc(C6CC6)c5c4)n3n2)C[C@H](C)O1	MET	binding, competition with immobilised ligand	0.5 µM	80%
CN(c1nccc(-c2cnn3ncccc23)n1)C1CC1	MET Y1235D	binding	1 µM	100%
Nc1ncc2c(n1)-c1c([nH]c3ccc(C#CC4CC4)cc13)CCCC2	MET Y1235D	binding, competition with immobilised ligand	1 µM	92%
O=C(NCCCN1CCOCC1)c1ccc(Nc2nccc(-c3cc4ccccc4s3)n2)cc1	MET Y1235D	binding, competition with immobilised ligand	1 µM	100%
CN(C)C(=O)Cn1cc(-c2nc([C@@](C)(c3ccc(-c4cnc(N)nc4)cc3)C3CC3)no2)cn1	MET Y1235D	cell-free assay, competition with immobilised ligand	1 µM	96%
CN1CCN(c2ccc(Nc3nccc(-c4cccc([N+](=O)[O-])c4)n3)cc2C(F)(F)F)CC1	MET Y1235D	binding	10 µM	27%
CN(C(=O)c1ccccc1)c1cc(N(C)c2ccc3c(c2)CCc2ccc(C(=O)NCCN4CCOCC4)cc2C3=O)ccc1F	MET Y1235D	cell-free assay, competition with immobilised ligand	1 µM	85%
CN(C)c1nccc(-c2cnn3ncccc23)n1	MET Y1235D	binding	1 µM	90%
Cn1cc(Cl)c2c(Oc3c(F)cc(Nc4cc(Cl)nc(N)n4)cc3F)ccnc21	MET Y1235D	cell-free assay, competition with immobilised ligand	0.1 µM	91%
O=C(c1ccc(Nc2nccc(-c3cc4ccccc4s3)n2)cc1)N1CCC(N2CCCC2)CC1	MET	binding, competition with immobilised ligand	1 µM	69%
CN(C)c1nccc(-c2cnc3ncccn23)n1	MET M1250T	binding	1 µM	91%
CCCCN(CCCC)C(=O)CN1C[C@H](c2cc(OC)c3c(c2)OCO3)[C@@H](C(=O)O)[C@@H]1CC(C)(C)CCC	MET Y1235D	cell-free assay, competition with immobilised ligand	1 µM	100%
O=C(NCC1CCOCC1)c1n[nH]cc1NC(=O)c1c(F)cccc1F	MET M1250T	binding, competition with immobilised ligand	1 µM	90%
C[C@@H]1CCN(c2nccc(-c3cnn4ncccc34)n2)C1	MET Y1235D	binding	1 µM	79%
COc1cnc(Nc2cccc(S(N)(=O)=O)c2)nc1N1CCN(c2ccccc2)C(=O)C1	MET	binding, competition with immobilised ligand	1 µM	100%
CN(CCCC(F)(F)F)c1nccc(-c2cnn3ncccc23)n1	MET Y1235D	binding	1 µM	100%
CN(C)C(=O)Cn1cc(-c2nc(C3(c4ccc(-c5cnc(N)nc5)cc4)CC3)no2)cn1	MET M1250T	cell-free assay, competition with immobilised ligand	1 µM	100%
O=C(c1ccc(Nc2ncc(Cl)c(-c3ccc(Cl)s3)n2)cc1)N1CCC(N2CCCC2)CC1	MET Y1235D	binding, competition with immobilised ligand	1 µM	51%
F[C@@H]1CCN(c2nccc(-c3cnn4ncccc34)n2)C1	MET Y1235D	binding	1 µM	100%
CNC(=O)[C@@H]1CC[C@@H](n2c(-c3ccc4cnccc4c3)nc3ccc(C(=O)NCc4cccc(C(N)=O)c4)cc32)C1	MET M1250T	binding, competition with immobilised ligand	1 µM	100%
N[C@@H]1CCN(c2nccc(-c3cnn4ncccc34)n2)C1	MET M1250T	binding	1 µM	100%
FC(F)(F)c1ccc2c(c1)nc(-c1cccnc1)n2C1CC1	MET Y1235D	cell-free assay, competition with immobilised ligand	1 µM	100%
